According to ChEMBL document CHEMBL4610127, “Novel Autotaxin Inhibitor for the Treatment of Idiopathic Pulmonary Fibrosis: A Clinical Candidate Discovered Using DNA-Encoded Chemistry” (J Med Chem, 2020):
Converted amounts (≈) assume the structure as drawn. The source made the active and inactive calls. No cut-off for these calls is given here.

Tests used:
Autotaxin [1] = target: T1, Autotaxin (Homo sapiens, UniProt Q13822); experiment: Inhibition of C-terminal FLAG-tagged human autotaxin expressed in Freestyle 293 cells assessed as reduction in choline release from LPC 16:0 pre-incubated for 10 mins before LPC addition and measured after 1 hr by choline oxidase/HRP coupled assay; assay type: cell-based
Autotaxin [2] = target: T1, Autotaxin; experiment: Inhibition of autotaxin in human plasma assessed as reduction in LPA (18:2) production incubated for 2 hrs LC-MS-/MS analysis; assay type: cell-free
[3] = Time above IC90 in mouse at 30 mg/kg, po; assay type: ADME, organism-based; details: in vivo
[4] = target: Voltage-gated inwardly rectifying potassium channel KCNH2 (Homo sapiens, UniProt Q12809); experiment: Inhibition of human ERG by manual patch clamp assay
Chain of Voltage-gated inwardly rectifying potassium channel KCNH2 (Q12809 whole entry): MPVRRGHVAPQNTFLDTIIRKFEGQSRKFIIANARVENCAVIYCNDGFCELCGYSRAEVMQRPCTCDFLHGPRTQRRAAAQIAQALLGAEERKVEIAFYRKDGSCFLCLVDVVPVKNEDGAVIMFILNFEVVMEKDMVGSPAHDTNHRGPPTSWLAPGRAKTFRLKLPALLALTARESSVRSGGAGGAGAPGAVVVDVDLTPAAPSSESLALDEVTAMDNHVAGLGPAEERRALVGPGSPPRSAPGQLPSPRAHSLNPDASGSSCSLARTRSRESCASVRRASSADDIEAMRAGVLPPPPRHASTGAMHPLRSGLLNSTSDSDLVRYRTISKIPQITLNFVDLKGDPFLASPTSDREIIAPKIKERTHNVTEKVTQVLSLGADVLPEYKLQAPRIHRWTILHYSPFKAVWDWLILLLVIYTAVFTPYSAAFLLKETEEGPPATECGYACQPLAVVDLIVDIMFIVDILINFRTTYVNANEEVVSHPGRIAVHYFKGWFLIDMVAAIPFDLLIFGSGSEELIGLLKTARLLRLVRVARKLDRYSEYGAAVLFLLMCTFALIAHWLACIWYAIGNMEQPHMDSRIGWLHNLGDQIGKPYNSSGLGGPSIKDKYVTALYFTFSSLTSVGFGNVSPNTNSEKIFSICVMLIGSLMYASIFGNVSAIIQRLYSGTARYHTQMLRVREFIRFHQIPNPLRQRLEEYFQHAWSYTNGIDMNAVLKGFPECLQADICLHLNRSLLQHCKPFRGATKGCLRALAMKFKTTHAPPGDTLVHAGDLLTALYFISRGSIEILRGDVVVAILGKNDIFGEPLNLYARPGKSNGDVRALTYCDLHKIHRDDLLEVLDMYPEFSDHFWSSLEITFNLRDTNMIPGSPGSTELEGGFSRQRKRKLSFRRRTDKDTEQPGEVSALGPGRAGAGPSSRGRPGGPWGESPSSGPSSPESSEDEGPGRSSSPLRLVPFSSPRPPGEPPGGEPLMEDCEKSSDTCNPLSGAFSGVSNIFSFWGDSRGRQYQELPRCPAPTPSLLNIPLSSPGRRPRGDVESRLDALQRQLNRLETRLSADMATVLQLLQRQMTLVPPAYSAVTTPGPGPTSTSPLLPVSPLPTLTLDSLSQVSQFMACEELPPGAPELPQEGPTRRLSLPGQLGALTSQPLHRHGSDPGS

Cytochrome P450 1A2 = target: T2, Cytochrome P450 1A2 (Homo sapiens, UniProt P05177); experiment: Inhibition of CYP1A2 (unknown origin); assay type: ADME
T2 sequence (P05177 whole entry): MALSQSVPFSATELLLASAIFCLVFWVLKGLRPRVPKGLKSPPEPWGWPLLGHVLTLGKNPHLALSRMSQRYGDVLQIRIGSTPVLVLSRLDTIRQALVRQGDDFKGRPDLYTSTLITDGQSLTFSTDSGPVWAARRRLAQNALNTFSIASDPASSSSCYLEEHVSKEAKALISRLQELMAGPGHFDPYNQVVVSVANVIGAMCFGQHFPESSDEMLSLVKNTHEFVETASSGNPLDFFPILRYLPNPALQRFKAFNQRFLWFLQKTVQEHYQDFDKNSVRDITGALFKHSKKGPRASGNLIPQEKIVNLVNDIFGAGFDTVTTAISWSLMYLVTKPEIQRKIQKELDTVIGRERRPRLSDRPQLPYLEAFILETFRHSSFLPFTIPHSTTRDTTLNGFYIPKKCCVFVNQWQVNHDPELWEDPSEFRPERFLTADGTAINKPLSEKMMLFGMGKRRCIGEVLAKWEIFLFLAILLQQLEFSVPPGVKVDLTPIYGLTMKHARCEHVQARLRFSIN

Cytochrome P450 2C9 = Cytochrome P450 2C9 (Homo sapiens, UniProt P11712); experiment: Inhibition of CYP2C9 (unknown origin); assay type: ADME
Chain of Cytochrome P450 2C9 (P11712 whole entry): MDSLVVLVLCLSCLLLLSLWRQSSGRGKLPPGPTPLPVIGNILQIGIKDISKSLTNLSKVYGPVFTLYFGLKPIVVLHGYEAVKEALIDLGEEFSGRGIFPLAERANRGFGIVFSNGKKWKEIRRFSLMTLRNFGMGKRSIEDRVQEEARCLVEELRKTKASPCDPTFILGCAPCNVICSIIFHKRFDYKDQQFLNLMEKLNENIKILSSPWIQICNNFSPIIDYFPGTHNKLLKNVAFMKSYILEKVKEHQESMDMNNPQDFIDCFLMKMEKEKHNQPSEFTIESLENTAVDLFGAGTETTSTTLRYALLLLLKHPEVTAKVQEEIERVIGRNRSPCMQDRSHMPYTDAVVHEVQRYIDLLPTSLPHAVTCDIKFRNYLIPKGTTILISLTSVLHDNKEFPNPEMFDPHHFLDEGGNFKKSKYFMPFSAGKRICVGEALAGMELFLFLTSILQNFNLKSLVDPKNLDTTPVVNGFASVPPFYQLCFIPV

Cytochrome P450 2C19 = Cytochrome P450 2C19 (Homo sapiens, UniProt P33261); experiment: Inhibition of CYP2C19 (unknown origin); assay type: ADME
Chain of Cytochrome P450 2C19 (P33261 whole entry): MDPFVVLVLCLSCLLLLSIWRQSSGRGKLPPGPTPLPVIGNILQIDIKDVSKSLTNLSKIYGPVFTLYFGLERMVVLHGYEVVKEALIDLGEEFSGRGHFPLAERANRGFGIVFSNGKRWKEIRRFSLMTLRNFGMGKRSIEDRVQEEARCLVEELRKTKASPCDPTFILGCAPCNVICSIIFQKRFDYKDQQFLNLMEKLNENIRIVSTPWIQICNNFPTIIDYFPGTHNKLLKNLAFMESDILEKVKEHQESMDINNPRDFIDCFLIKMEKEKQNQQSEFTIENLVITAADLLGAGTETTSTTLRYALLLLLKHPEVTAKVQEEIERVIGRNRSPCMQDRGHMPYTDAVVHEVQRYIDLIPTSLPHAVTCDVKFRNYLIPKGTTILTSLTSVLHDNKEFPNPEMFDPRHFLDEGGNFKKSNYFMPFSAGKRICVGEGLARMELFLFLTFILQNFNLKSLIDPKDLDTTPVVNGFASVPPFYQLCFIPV

[5] = target: T3, Lysophosphatidic acid receptor 3 (Homo sapiens, UniProt Q9UBY5); experiment: Inhibition of LPAR3 (unknown origin)
T3 sequence (Q9UBY5 whole entry): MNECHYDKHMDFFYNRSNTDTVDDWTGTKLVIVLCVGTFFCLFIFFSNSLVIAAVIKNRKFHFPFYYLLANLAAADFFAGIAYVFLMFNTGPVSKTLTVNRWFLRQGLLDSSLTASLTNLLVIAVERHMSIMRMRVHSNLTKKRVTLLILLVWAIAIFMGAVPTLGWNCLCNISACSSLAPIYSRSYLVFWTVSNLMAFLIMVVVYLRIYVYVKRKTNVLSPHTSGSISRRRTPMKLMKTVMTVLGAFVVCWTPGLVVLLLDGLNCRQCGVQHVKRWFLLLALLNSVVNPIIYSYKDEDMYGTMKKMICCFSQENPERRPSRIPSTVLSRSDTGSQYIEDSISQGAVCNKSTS

[6] = Half life in rat liver microsomes; assay type: ADME, Microsome
[7] = Thermodynamic solubility in pH 7.4 buffer; assay type: physicochemical; details: read-out: Therm_solubility
Mus musculus [8] = experiment: Anti-fibrotic activity in C57BL/6 mouse model of bleomycin-induced lung fibrosis assessed as reduction in hydroxyproline levels at 30 to 300 mg/kg, po BID dosed until day 21 starting one day prior to bleomycin treatment; assay type: functional; details: C57BL/6, po, read-out: MED
Summary of the method: (§1)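 Mice given oral BID doses (30, 100 or 300 mg/kg) starting one day before bleomycin. Killed 21 days after bleomycin; lung fibrosis scored by hydroxyproline in one group. GLPG1690 at 30 and 100 mg/kg BID as control. Hydroxyproline plotted per mouse; medians and p-values against bleomycin + vehicle.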

Mus musculus [9] = experiment: Anti-fibrotic activity in C57BL/6 mouse model of bleomycin-induced lung fibrosis assessed as reduction in hydroxyproline levels at 100 to 300 mg/kg, po BID dosed until day 21 starting one day prior to bleomycin treatment; assay type: functional, organism-based; summary of the method: as §1
[10] = Half life in mouse at 1 mg/kg, iv; assay type: ADME, organism-based; details: in vivo
[11] = AUClast in mouse at 10 mg/kg, po; assay type: ADME, organism-based; design: dose 10 mg/kg, time 0 - last, route oral; details: in vivo
[12] = Half life in mouse at 10 mg/kg, po; assay type: ADME, organism-based; details: in vivo
[13] = Oral bioavailability in mouse at 10 mg/kg; assay type: ADME, organism-based; details: in vivo
[14] = Cmax in rat at 5 mg/kg, po; assay type: ADME, organism-based; design: dose 5 mg/kg, route oral; details: in vivo
[15] = AUClast in rat at 5 mg/kg, po; assay type: ADME, organism-based; design: dose 5 mg/kg, route oral, time 0 - last; details: in vivo
[16] = Oral bioavailability in rat at 5 mg/kg; assay type: ADME, organism-based; details: in vivo
[17] = Clearance in dog at 1 mg/kg, iv; assay type: ADME, organism-based, Canis lupus familiaris; details: in vivo
[18] = Half life in dog at 1 mg/kg, iv; assay type: ADME, organism-based, Canis lupus familiaris; details: in vivo

In the case of `CC(C)[C@@H](NC(=O)c1cc(C(F)(F)F)ccc1F)C(=O)N1CCC2(CC1)C(=O)N(C)C(=O)N2c1ccc2[nH]ncc2c1`, the IC50 (Autotaxin [1]) is reported as 0.055 µM, the IC50 (Autotaxin [2]) is reported as 0.014 µM and the Time [3] is reported as 12 h. For the same compound, the IC50 [4] was over 50 µM, the IC50 (Cytochrome P450 1A2) was over 50 µM and the IC50 (Cytochrome P450 2C9) was 10.4 µM. The IC50 (Cytochrome P450 2C19) was 46 µM, the IC50 [5] was over 10 µM and the half-life [6] was 4.62 h. The solubility thermodynamic [7] was 452 µM (≈ 266 µg/mL), the minimal effective dose (Mus musculus [8]) was 30 mg/kg and the Activity (Mus musculus [9]) was “Active”. It also gave a half-life [10] of 0.57 h, an AUC(0-t) [11] of 2590 ng·h/mL and a half-life [12] of 2.5 h. The bioavailability [13] was 81%, the Cmax [14] was 160 ng/mL and the AUC(0-t) [15] was 518 ng·h/mL. It also gave a bioavailability [16] of 24%, a clearance [17] of 7.96 mL/min/kg and a half-life [18] of 4.1 h.
